High-throughput results from PubChem.
T cell HTS: modulators of CD8 T cell-vesicle binding, primary screen, mouse 2C CD8+ T cells, flow cytometry | 2C CD8+ T cell-vesicle binding; stronger effect = lower value | hit rate 0.068% among 330,000 | response (vesicle binding), % at 7 µM;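 active = response, share of CD8 T cells binding vesicles, and their 90th percentile fluorescence all below set limits, cut at about 80% in these data, passing the limit was not always enough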;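 note: values below 100% mean blocked vesicle binding to the CD8+ T cells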
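Material: 2C TCR transgenic mouse naive CD8+ T cells, MACS-purified. Also added: QL9-charged Drosophila Ld/ICAM-1/B7-1 vesicles. Timing: binding 1.5 h at 37 °C. Measured by: high-throughput flow cytometry with anti-B7-1 and anti-CD8 staining. Read-out: percent CD8+ FL2 mean versus row control. Controls: Unloaded micro-vesicles (low), QL9 vesicles with 0.7% DMSO (high).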
VLA-4 inh: inhibition in human VLA-4 binding assay, primary screen, VLA-4 allosteric modulator project, MLPCN library, flow cytometry, VLA-4 expressing cells; Integrin alpha-4 (Homo sapiens), P13612; ligand binding flow cytometry; inhibition, % (about 7 µM as worked out from the volumes in the protocol); hit rate 0.2% among 330,000; in the data active = inhibition above about 50%
Target sequence (P13612 whole entry, looked up): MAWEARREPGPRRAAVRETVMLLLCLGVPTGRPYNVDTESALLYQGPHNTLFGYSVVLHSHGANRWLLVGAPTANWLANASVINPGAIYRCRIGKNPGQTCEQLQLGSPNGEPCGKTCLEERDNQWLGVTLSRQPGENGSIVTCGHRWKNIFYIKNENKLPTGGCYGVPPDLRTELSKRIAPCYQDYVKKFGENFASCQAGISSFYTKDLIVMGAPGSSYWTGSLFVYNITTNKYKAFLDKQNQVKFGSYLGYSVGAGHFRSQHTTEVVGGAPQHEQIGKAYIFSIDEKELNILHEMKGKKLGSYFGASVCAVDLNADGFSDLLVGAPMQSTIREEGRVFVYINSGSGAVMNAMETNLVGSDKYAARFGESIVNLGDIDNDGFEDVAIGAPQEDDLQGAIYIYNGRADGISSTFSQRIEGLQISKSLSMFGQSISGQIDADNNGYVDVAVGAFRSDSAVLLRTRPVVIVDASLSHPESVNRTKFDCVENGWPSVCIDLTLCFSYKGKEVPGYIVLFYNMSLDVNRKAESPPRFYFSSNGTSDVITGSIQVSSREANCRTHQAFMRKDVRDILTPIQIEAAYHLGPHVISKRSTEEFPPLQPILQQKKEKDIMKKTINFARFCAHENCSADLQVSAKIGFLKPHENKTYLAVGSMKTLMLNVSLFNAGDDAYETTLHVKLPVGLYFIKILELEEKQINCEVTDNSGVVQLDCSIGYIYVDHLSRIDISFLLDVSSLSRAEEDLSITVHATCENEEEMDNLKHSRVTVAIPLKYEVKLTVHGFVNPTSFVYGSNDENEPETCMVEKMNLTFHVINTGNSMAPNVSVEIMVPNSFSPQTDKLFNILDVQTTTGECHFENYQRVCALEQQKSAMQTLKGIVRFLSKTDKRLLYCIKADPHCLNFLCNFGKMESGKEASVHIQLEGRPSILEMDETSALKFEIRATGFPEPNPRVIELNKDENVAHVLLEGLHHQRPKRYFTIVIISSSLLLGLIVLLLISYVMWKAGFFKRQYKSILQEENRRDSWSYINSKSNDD
CHT inh: inhibitors of human choline transporter CHT; High affinity choline transporter 1 (Homo sapiens), Q9GZV3; CHT-expressing cells, membrane potential dye, choline response; stronger effect = lower value; B-score at 10 µM; hit rate 0.86% among 310,000; AID 488975, 2010;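 active = B-score over 3 SD under the library average, and starting fluorescence ratio not unusually high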;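 note: choline stimulus applied at its EC90 after an EC20 pre-addition; B-score computed on integrated fluorescence ratio after choline addition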
CHT allo act: CHT positive allosteric modulators, primary screen, cell-based, membrane potential dye, choline EC20. High affinity choline transporter 1 (Homo sapiens), Q9GZV3. AID 488977, 2010. hit rate 0.49% among 310,000. B-score at 10 µM. CHT-expressing cells; stronger effect = higher value; LV-AA mutant CHT in HEK293 cells;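 active = initial fluorescence not abnormally high and integrated response B-score, plate-corrected, over 3 SD above library mean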
CHT act confirm: CHT activators, confirmation, cell-based, membrane potential dye, duplicate. shares compounds with CHT allo act. CHT-expressing cells, membrane potential dye fluorescence (FDSS); % of choline EC20–EC90 response window; HEK293 expressing CHT LV-AA mutant; choline added at its EC20. activation, % at 10 µM. hit rate 91% among 2,500. AID 504833, 2011;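 active = primary screen active, with duplicate mean activation above negative control mean plus 3 SD, cut at about 11% in these data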
HEK293 MP dye: membrane potential response in parental HEK293 cells, counter-screen for CHT activator project, cell-based, membrane potential dye | shares compounds with CHT allo act | membrane potential dye fluorescence (FDSS); measured after EC20 choline addition | ratio readout change at 10 µM, hits read low | hit rate 62% among 2,500 | AID 623908, 2012;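 active = duplicate-averaged ratio beyond 3 SD from buffer wells, up or down, though filed actives are nearly all decreases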
* = called active by the depositor; i = inactive; nt = not tested or not shown. Rows were chosen to be rich in hits. Some 1.5% of all compounds tested hit in one or more screens of this group.

SMILES	T cell HTS	VLA-4 inh	CHT inh	CHT allo act	CHT act confirm	HEK293 MP dye
COc1cc(-c2noc(C)c2/C=C/c2ccc(N)cc2)cc(OC)c1OC	349	5	i	10*	42*	i
Cc1cc(/C=N\NC(=O)CC(=O)NC2CCCCC2)c(C)n1-c1cccc(Cl)c1Cl	302	7	i	12*	23*	i
CCN(c1ccccc1C(=O)O)S(=O)(=O)c1ccc2[nH]c(=O)[nH]c2c1	604	18	i	i	nt	nt
CCCCC(=O)Nc1ccccc1N1CCN(c2ccccc2)CC1	203	-8	i	i	22*	i
CC(=O)n1cc([C@H]2C=C(C(N)=O)O[C@@H](OCc3ccc(CO)cc3)C2)c2ccccc21	577	-13	i	i	nt	nt
CC(=O)N1CCN(C2=Nc3cccc4cccc2c34)CC1	290	7	i	9.8*	52*	-77*
Cc1cccc(N2CCN(C(=O)C3CCN(c4ncnc5c4nc4n5CCCCC4)CC3)CC2)c1C	292	-1	i	i	nt	nt
CCC1CCc2sc(C(=O)NCC(c3ccc(OC)cc3)N3CCCC3)cc2C1 (centres undefined)	258	5	i	i	22*	i
CC(C)CCn1c(Oc2ccc(Cl)cc2)nc2c1c(=O)n(C)c(=O)n2C	483	-18	i	i	25*	i
Cn1cc(/C=C2\SC(=O)N(c3ccc(O)cc3)C2=O)c2ccccc21	84	17	i	i	nt	nt
Cc1cccc(NC(=S)N=Nc2c(O)[nH]c3ccccc23)c1	476	0	i	9.5*	8	i
O=C(CNC(=O)c1cccc(F)c1)OCCOc1cccc(Cl)c1	262	10	i	i	nt	nt
Cc1ccc(NC(=O)C2CCN(S(=O)(=O)c3ccc4c(c3)NC(=O)C(C)S4)CC2)cc1Cl (centres undefined)	397	-4	i	i	nt	nt
O=C(C[C@@H]1C/C=C\C[C@H](Cc2ccc(F)cc2)C(=O)OCCNC1=O)NCCO	278	6	nt	nt	nt	nt
COc1ccc(C2=NC(C)(C)Cc3cc(OC)c(OC)cc32)cc1	263	9	i	8.3*	67*	-84*
CCCCN(CC)C(=O)Cn1ncc2c3ccccc3n(CCC)c2c1=O	160	1	i	i	nt	nt
CC(C)Oc1ccc(CNC(=O)C2CCCN(S(=O)(=O)N3CCOCC3)C2)cc1 (centres undefined)	306	3	i	i	nt	nt
Cc1[nH]c2ccc(Cl)cc2c(=O)c1CN1CCCC1	195	-1	i	i	nt	nt
COc1ccc(-n2c(-c3ccc(Br)cc3)c[n+]3c2CCCCC3)cc1	131	0	i	11*	62*	i
COC(=O)C1=C(C)N(Cc2ccccc2)C(=NCC(C)C)N[C@H]1c1ccccc1	339	-16	i	i	35*	i
COC(=O)c1cccc(Nc2ncnc3ccc(C)cc23)c1	462	15	i	i	nt	nt
O=C(CN1C(=O)c2ccc([N+](=O)[O-])cc2C1=O)Nc1ccccc1N1CCCC1	410	-5	i	i	nt	nt
CCc1ccccc1NC(=O)NCc1ccc2c(c1)OCO2	172	-13	i	i	nt	nt
CCOC(=O)c1ccc2c(c1)n(CC)c(/C=C/N(C)c1ccccc1)[n+]2CC	270	13	i	7.4*	44*	-63*
CC1CC(C)CN(CCCNC(=O)COc2cc(=O)n(C)c3ccccc23)C1 (centres undefined)	308	0	i	i	17*	-28*
SMILES	T cell HTS	VLA-4 inh	CHT inh	CHT allo act	CHT act confirm	HEK293 MP dye
Cc1ccc(C(C(=O)NC2CCCCC2)N(C(=O)CCCC(=O)Nc2ccccn2)c2ccc3c(c2)OCCO3)cc1 (centres undefined)	581	7	i	i	nt	nt
COc1cc2c(cc1OC)-c1cc(OCCN3CCOCC3)nc(=O)n1CC2	279	-52	i	6.5*	55*	-44*
Cc1nc2ccc(Cc3ccc4nc(C)[nH]c4c3)cc2[nH]1	145	-1	i	7.5*	59*	-54*
CN1CCN(CCCNC(=O)c2cn(C)c3ccc(S(=O)(=O)N(C)C)cc3c2=O)CC1	103	-26	i	6.9*	41*	-23*
Cn1c2ccccc2c2c(C(=O)NCC3CCCO3)cn(C3CCCC3)c(=O)c21 (centres undefined)	391	-5	i	i	nt	nt
O=C(Nc1nc2ccccc2n1CCN1CCCCC1)c1ccco1	548	-10	i	8.1*	29*	-41*
O=C(Cn1ccc(NC(=O)OCc2ccccc2)nc1=O)NCCc1c[nH]c2ccccc12	275	0	nt	nt	nt	nt
O=C1C=CC(=O)N1N(c1ccccc1)c1ccccc1	133	-13	i	i	nt	nt
O=[N+]([O-])c1cnc2nc(-c3ccncc3)nn2c1O	161	6	i	i	44*	-45*
CCn1c2ccccc2c2n[nH]c(=S)nc21	i	6	i	i	nt	nt
COC(=O)c1ccc(OCCN2C3=NCCN3c3ccccc32)cc1	308	7	i	i	17*	-40*
CN(C)CCNc1ncnc2ccccc12	287	-6	i	i	18*	-53*
COc1ccc2c(c1)CCCN2C(N)=Nc1ccc(Cl)cc1	224	2	i	6.3*	16*	i
COc1cccc(/C=N/NC(=O)c2ccc(=O)n(C)c2)c1OC	187	5	i	6.3*	14*	-32*
COc1cccc(CCN2CCC(CNS(=O)(=O)c3cc(-c4cc(C)no4)ccc3OC)CC2)c1	633	-3	i	i	nt	nt
O=C(CN1C(=O)CCSc2ccc(S(=O)(=O)N3CCCC3)cc21)Nc1ccccc1	756	31	i	i	nt	nt
O=C(CCC1CCCN(C(=O)c2ccccc2Cl)C1)N1CCN(c2ccccn2)CC1 (centres undefined)	339	3	i	i	nt	nt
O=C(Cc1cccc(C(F)(F)F)c1)Nc1ccccc1	363	7	i	i	nt	nt
CC(=O)Nc1ccc(S(=O)(=O)NCc2nc(-c3cccc(C)c3)no2)cc1	365	-17	i	i	nt	nt
COc1ccc(CN(C(=O)c2nsc(Cl)c2Cl)C(C(=O)NC2CCCCC2)c2ccc(OC)cc2)cc1 (centres undefined)	404	-40	i	i	nt	nt
CC(C)(C)OC(=O)C[C@H]1C/C=C\C[C@H](CC(=O)N[C@H](CO)Cc2ccccc2)C(=O)N2CCC[C@@H]2COC1=O	232	5	nt	nt	nt	nt
Cc1nc(NC(=O)COC(=O)C(C)NC(=O)c2ccccc2)c(Cl)cc1Cl (centres undefined)	412	-11	nt	nt	nt	nt
N#C/C(=C\c1c(N2CCOCC2)nc2ccccn2c1=O)C(=O)NC1CCS(=O)(=O)C1 (centres undefined)	i	-7	i	9.6*	10*	-54*
